ChEMBL document CHEMBL4033799, “Stable and Long-Lasting, Novel Bicyclic Peptide Plasma Kallikrein Inhibitors for the Treatment of Diabetic Macular Edema” (J Med Chem, 2018)
The source made the active and inactive calls. No cut-off for these calls is given here. *1 amine or outer side, *2 acyl side, *3 side chain or, on linkers, in order; H or OH if unused. Where a SMILES comes first, the peptide text is derived from it. Bridges are numbered along the chain shown (N, C = ends). TBMB = c1c(C[*:1])cc(C[*:3])cc1C[*:2]

Legend:
[1] = target: Plasma kallikrein (Homo sapiens, UniProt P03952); test: Inhibition of human plasma kallikrein using fluorogenic H-Pro-Phe-Arg-AMC peptide as substrate preincubated for 15 mins followed by substrate addition measured by fluorescence-based assay; details: read-out: Ki(app)
[2] = target: Plasma kallikrein (Rattus norvegicus, UniProt P14272); test: Inhibition of recombinant Sprague-Dawley rat plasma kallikrein using fluorogenic H-Pro-Phe-Arg-AMC peptide as substrate preincubated for 15 mins followed by substrate addition measured by fluorescence-based assay; details: read-out: Ki(app)
[3] = Inhibition of rabbit plasma kallikrein using fluorogenic H-Pro-Phe-Arg-AMC peptide as substrate preincubated for 15 mins followed by substrate addition measured by fluorescence-based assay; set-up: species or system Oryctolagus cuniculus; details: read-out: Ki(app)
Summary of the method: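 Assays ran at 25 °C in 50 mM Tris-HCl, 250 mM NaCl, 1.5 μM BSA, pH 7.5. PKal (nominal 1–2 nM) was preincubated 15 min with serially diluted peptide. […] Human PKal was purified from plasma; rat PKal was made in-house or bought; other species were purified in-house from kaolin-activated plasma.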

[4] = target: (UniProt A0A8D1M4K5); test: Inhibition of pig plasma kallikrein using fluorogenic H-Pro-Phe-Arg-AMC peptide as substrate preincubated for 15 mins followed by substrate addition measured by fluorescence-based assay; set-up: species or system Sus scrofa; details: read-out: Ki(app)
[5] = Half life in human plasma at 4 uM measured up to 24 hrs by LC-MS/MS analysis; format: ADME, cell-free
Summary of the method: (§1)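 Peptide from a 0.16 mM DMSO stock was added to human, rat or mouse plasma (final 4 μM) or to homogenized human vitreous (final 1 μM), with internal standard. Samples were incubated at 37 °C for up to 24 h and extracted with water/acetonitrile/methanol 1:3:3.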

[6] = Half life in mouse plasma at 4 uM measured up to 24 hrs by LC-MS/MS analysis; format: ADME, cell-free; summary of the method: as §1
[7] = Half life in rat plasma at 4 uM measured up to 24 hrs by LC-MS/MS analysis; format: ADME, cell-free; summary of the method: as §1
[8] = Half life in human vitreous humor at 1 uM measured up to 24 hrs by LC-MS/MS analysis; format: ADME, tissue-based; summary of the method: as §1
[9] = system: Plasma; test: Drug metabolism in rat plasma assessed as (5R,8S,11S,14S,17S,20S,23R)-29-[[(2R)-2-acetamido-3-hydroxy-3-oxo-propyl]sulfanylmethyl]-5-amino-14-(3-amino-3-oxo-propyl)-17-(carboxymethyl)-11-(1H-imidazol-5-ylmethyl)-8,20-diisobutyl-6,9,12,15,18,21-hexaoxo-3,25-dithia-7,10,13,16,19,22-hexazabicyclo[25.3.1]hentriaconta-1(31),27,29-triene-23-carboxylic acid metabolite formation at 50 uM after 18 hrs by MALDI-TOF analysis; format: ADME, cell-free
Summary of the method: (§2)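 Peptide from a 1 mM DMSO stock was diluted to 50 μM in citrated mouse, rat or human plasma and incubated at 37 °C for up to 2 days. Samples taken at time points were quenched in 1:1 acetonitrile/methanol and centrifuged. The supernatant was mixed with ammonium bicarbonate in acetonitrile/water, and parent peptide and metabolites were detected by MALDI-TOF.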

[10] = system: Plasma; test: Drug metabolism in rat plasma assessed as (5R,8S,11S,14S,17S,20S,23R)-29-[[(2R)-2-acetamido-3-[[(1S)-2-hydroxy-1-(hydroxymethyl)-2-oxo-ethyl]amino]-3-oxo-propyl]sulfanylmethyl]-5-amino-14-(3-amino-3-oxo-propyl)-17-(carboxymethyl)-11-(1H-imidazol-5-ylmethyl)-8,20-diisobutyl-6,9,12,15,18,21-hexaoxo-3,25-dithia-7,10,13,16,19,22-hexazabicyclo[25.3.1]hentriaconta-1(31),27,29-triene-23-carboxylic acid metabolite formation at 50 uM after 18 hrs by MALDI-TOF analysis; format: ADME, cell-free; summary of the method: as §2
[11] = Plasma clearance in Sprague-Dawley rat at 10 mg/kg, iv administered as infusion over 1 hr measured up to 240 mins post dose by LC-MS/MS analysis; format: ADME, organism-based
Summary of the method: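 Groups of 2 male Sprague-Dawley rats; 10 mg/kg infused into the jugular vein over 1 h. Serial blood drawn via tail-vein cannulae at 5–240 min into EDTA tubes and processed to plasma. Plasma assayed by LC-MS/MS against a 16–4000 ng/mL calibration line in control rat plasma.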

[12] = system: Plasma; test: Drug metabolism in rat plasma assessed as (5R,8S,11S,14S,17S,20S,23R)-29-[[(2R)-2-acetamido-3-[[(1S)-1-(hydroxymethyl)-2-[[(1S)-2-[(2S)-2-[[(1S)-2-hydroxy-1-methyl-2-oxo-ethyl]carbamoyl]pyrrolidin-1-yl]-1-(1H-indol-3-ylmethyl)-2-oxo-ethyl]amino]-2-oxo-ethyl]amino]-3-oxo-propyl]sulfanylmethyl]-5-amino-14-(3-amino-3-oxo-propyl)-17-(carboxymethyl)-11-(1H-imidazol-5-ylmethyl)-8,20-diisobutyl-6,9,12,15,18,21-hexaoxo-3,25-dithia-7,10,13,16,19,22-hexazabicyclo[25.3.1]hentriaconta-1(31),27,29-triene-23-carboxylic acid metabolite formation at 50 uM after 18 hrs by MALDI-TOF analysis; format: ADME, cell-free; summary of the method: as §2
[13] = system: Plasma; test: Drug metabolism in human plasma assessed as deltaL6H7Q6 metabolite formation at 50 uM after 18 hrs by MALDI-TOF analysis; format: ADME, cell-free; summary of the method: as §2
[14] = system: Plasma; test: Drug metabolism in human plasma assessed as deltaH7Q6 metabolite formation at 50 uM after 18 hrs by MALDI-TOF analysis; format: ADME, cell-free; summary of the method: as §2
[15] = system: Plasma; test: Drug metabolism in human plasma assessed as deltaLeu6 metabolite formation at 50 uM after 18 hrs by MALDI-TOF analysis; format: ADME, cell-free; summary of the method: as §2
[16] = target: Kallikrein-6 (Homo sapiens, UniProt Q92876); test: Inhibition of recombinant human C-terminal His-tagged KLK6 isoform 1 (1 to 244 residues) expressed in HEK293 cells using fluorogenic Boc-QARAMC peptide as substrate by fluorescence based assay
Summary of the method: (§3)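 Human serine proteases were assayed with substrates and conditions set by each supplier's recommendations. Peptides were first screened at 50 μM. Where inhibition was detected, Ki was determined from activity across peptide concentrations using a tight-binding rate equation.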

[17] = target: Prothrombin (Homo sapiens, UniProt P00734); test: Inhibition of recombinant human alpha thrombin using fluorogenic peptide as substrate by fluorescence based assay
Summary of the method: (§4)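 Panel of human serine proteases. Substrates and assay conditions followed each supplier's recommendations. Peptides were first screened at 50 μM. Where inhibition was detectable, hydrolytic activity was measured across a range of peptide concentrations. Ki was obtained by fitting to the tight-binding inhibitor rate equation.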

[18] = target: T1, Cathepsin G (Homo sapiens, UniProt P08311); test: Inhibition of recombinant human Cathepsin-G; summary of the method: as §4
T1 sequence (P08311 whole entry): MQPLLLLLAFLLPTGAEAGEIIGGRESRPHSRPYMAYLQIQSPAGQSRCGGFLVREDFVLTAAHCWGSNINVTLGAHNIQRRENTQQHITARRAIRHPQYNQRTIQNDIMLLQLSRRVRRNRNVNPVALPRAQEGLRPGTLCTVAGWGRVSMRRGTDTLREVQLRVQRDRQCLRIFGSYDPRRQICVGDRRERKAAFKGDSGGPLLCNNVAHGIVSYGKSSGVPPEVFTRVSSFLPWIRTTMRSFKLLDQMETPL

[19] = target: Coagulation factor X (Homo sapiens, UniProt P00742); test: Inhibition of recombinant human C-terminal 10His-tagged factor Xa (24 to 488 residues) expressed in baculovirus derived insect sf21 cells using fluorogenic Mca-RPKPVE-Nval-WRK(Dnp)-NH2 peptide as substrate by fluorescence based assay; summary of the method: as §3
[20] = target: T2, Complement C1s subcomponent (Homo sapiens, UniProt P09871); test: Inhibition of recombinant human C-terminal 6His-tagged complement component C1s (1 to 688 residues) expressed in mouse NS0 cells using fluorogenic Z-Lys-SBzl peptide as substrate after 5 mins by fluorescence based assay; summary of the method: as §3
T2 sequence (P09871 whole entry): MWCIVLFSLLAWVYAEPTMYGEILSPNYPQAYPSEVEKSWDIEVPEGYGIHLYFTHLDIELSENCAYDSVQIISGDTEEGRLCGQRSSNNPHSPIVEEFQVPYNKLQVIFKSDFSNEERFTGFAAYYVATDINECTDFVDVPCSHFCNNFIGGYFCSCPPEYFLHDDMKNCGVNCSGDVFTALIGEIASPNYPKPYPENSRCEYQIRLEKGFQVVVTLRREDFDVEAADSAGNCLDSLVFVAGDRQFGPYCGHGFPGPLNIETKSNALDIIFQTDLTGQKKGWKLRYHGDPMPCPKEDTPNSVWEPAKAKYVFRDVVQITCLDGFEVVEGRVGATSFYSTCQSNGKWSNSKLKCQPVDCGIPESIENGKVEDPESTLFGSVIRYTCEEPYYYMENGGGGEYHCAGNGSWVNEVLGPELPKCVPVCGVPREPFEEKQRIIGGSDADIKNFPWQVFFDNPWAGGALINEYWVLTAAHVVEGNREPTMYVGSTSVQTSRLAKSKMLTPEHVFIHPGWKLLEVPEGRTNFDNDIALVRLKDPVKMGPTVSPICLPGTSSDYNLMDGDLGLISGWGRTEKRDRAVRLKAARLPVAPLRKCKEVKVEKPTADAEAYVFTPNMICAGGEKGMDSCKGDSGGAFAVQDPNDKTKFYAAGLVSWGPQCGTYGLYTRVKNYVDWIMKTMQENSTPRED

[21] = species on record: Oryctolagus cuniculus; test: Inhibition of plasma kallikrein in rabbit plasma using HMWK as substrate assessed as suppression of kaolin-activated protein induced bradykinin release at 2 uM preincubated for 15 mins followed by substrate addition measured after 15 min by ELISA
[22] = system: Rattus norvegicus; test: Antiinflammatory activity in Sprague-Dawley rat carrageenan-induced paw edema model assessed as inhibition of paw edema AUC (0 to 2 hrs) at 10 to 30 mg/kg, ip pretreated for 15 mins followed by carrageenan challenge; format: functional, organism-based
Summary of the method: (§5)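 Male Sprague-Dawley rats received peptide IP (30, 10 or 3 mg/kg), or indomethacin IP at 5 mg/kg, 15 min before subplantar carrageenan. Paw volume was followed over time against a vehicle group.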

[23] = system: Mus musculus; test: Antidiabetic activity in STZ-induced diabetic C57BL/6J mouse model assessed as reduction in retinal vascular permeability at 100 ug administered 4 times via ivt measured at 8 weeks post diabetes onset relative to control; format: functional
Summary of the method: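 Diabetes was induced with STZ in male C57BL/6J mice. Peptide was given as repeated intravitreal injections (4 × 100 μg). Retinal permeability was read as FITC-BSA extravasation 8 weeks after diabetes onset and compared with vehicle-treated diabetic mice. The anti-VEGFR2 antibody DC101 (6.2 μg/eye, single dose) served as positive control.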

[24] = system: Rattus norvegicus; test: Antiinflammatory activity in ip dosed Sprague-Dawley rat carrageenan-induced paw edema model assessed as inhibition of edema pretreated for 15 mins followed by carrageenan challenge measured up to 6 hrs; format: functional, organism-based; summary of the method: as §5

Which Ki [1] does the source give for `CC(=O)N[C@H]1CSCc2cc3cc(c2)CSC[C@H](NC(=O)[C@H](CCCNC(=N)N)NC(=O)[C@H](C)NC(=O)[C@@H]2CCCN2C(=O)[C@H](Cc2c[nH]c4ccccc24)NC(=O)[C@H](CO)NC1=O)C(=O)N[C@@H](CC(C)C)C(=O)N[C@@H](Cc1cnc[nH]1)C(=O)N[C@@H](CCC(N)=O)C(=O)N[C@@H](CC(=O)O)C(=O)N[C@@H](CC(C)C)C(=O)N[C@H](C(=O)O)CSC3` (Ac-CSWPARCLHQDLC-OH; linker 1-7-13 via TBMB) here?
The Ki was 0.15 nM.

What about the Ki [2] of the same molecule?
The Ki was 2 nM.

What about the Ki [3] of the same molecule?
The Ki was 10 nM.

What about the Ki [4] of the same molecule?
The Ki was 3.6 nM.

And the half-life at 4 µM [5]?
Its half-life at 4 µM is 420 min.

What about the half-life at 4 µM [6] of the same molecule?
Its half-life at 4 µM is 90 min.

And the half-life at 4 µM [7]?
Its half-life at 4 µM is 168 min.

What about the half-life at 1 µM [8] of the same molecule?
The half-life at 1 µM was > 1440 min.

And the Drug metabolism [9]?
Its Drug metabolism is “Metabolite_Detected”.

And the Drug metabolism [10]?
Its Drug metabolism is “Metabolite_Detected”.

What about the clearance [11] of the same molecule?
Its clearance is 156 mL/min/kg.

What about the Drug metabolism [12] of the same molecule?
Its Drug metabolism is “Metabolite_Detected”.

What about the Drug metabolism [13] of the same molecule?
Its Drug metabolism is “Metabolite_Detected”.

What about the Drug metabolism [14] of the same molecule?
Its Drug metabolism is “Metabolite_Detected”.

What about the Drug metabolism [15] of the same molecule?
Its Drug metabolism is “Metabolite_Detected”.

What does the source list for `CC(=O)N[C@H]1CSCc2cc3cc(c2)CSC[C@@H](NC(=O)[C@H](CCCCNC(=N)N)NC(=O)[C@H](Cc2ccc(O)cc2)NC(=O)C2CCN2C(=O)[C@H](Cc2ccccc2)NC(=O)[C@H](CO)NC1=O)C(=O)N[C@@H](C)CN[C@@H](Cc1cnc[nH]1)C(=O)N[C@@H](CCC(N)=O)C(=O)N[C@@H](CC(=O)O)C(=O)N[C@@H](CC(C)C)C(=O)N[C@H](C(=O)O)CSC3` (some centres undefined)?
Ki [16]: > 50 µM; Ki [17]: > 50 µM; Ki [18]: > 50 µM; Ki [19]: > 50 µM; Ki [20]: > 50 µM; inhibition [21]: inactive; inhibition [22]: Active; inhibition [23]: inactive; inhibition [24]: Dose-dependent effect
